From ChEMBL document CHEMBL4308887, “Synthesis and biological evaluation of clovamide analogues with catechol functionality as potent Parkinson's disease agents in vitro and in vivo” (Bioorg Med Chem Lett, 2019) come the findings set out here.

Data set [1] deals with SH-SY5Y. Description: Neuroprotection against H2O2-induced cell death in human SH-SY5Y cells assessed as cell viability at 10 uM preincubated for 6 hrs followed by H2O2 addition and measured after 24 hrs in presence of PI3K/Akt/mTOR inhibitor rapamycin by MTT assay relative to control. Particulars: read-out: Activity. In kind it is functional. In a few lines: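 SH-SY5Y cells preincubated 1 h with LY294002 (5 μM) or rapamycin (100 nM). Then 1 (10 μM) for 6 h, then 600 μM H₂O₂. Viability by MTT. Mean ± S.E.M., three independent experiments.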

In data set [2] the test system is SH-SY5Y. Description: Induction of mitochondrial dysfunction in non-stimulated human SH-SY5Y cells assessed as mitochondrial membrane potential at 10 uM measured after 6 hrs by Rh123 staining based flow cytometry (reference value: 97.6 %). It is filed as cell-based.
The subject of data set [3] is SH-SY5Y. In words: Protection against H2O2-induced apoptosis in human SH-SY5Y cells assessed as late apoptotic cells at 1 uM preincubated for 6 hrs followed by H2O2 addition and measured after 24 hrs by Annexin V-FITC/propidium iodide staining based flow cytometry (reference value: 3.5%). In kind it is functional. In general terms: Flow cytometry measures light scatter and fluorescence of single cells or particles in a stream.

Data set [4] is described as follows: Activation of PI3K/Akt/mTOR signaling in human SH-SY5Y cells assessed as up regulation of H2O2-induced HO-1 expression at 10 uM preincubated for 6 hrs followed by H2O2 addition and after 24 hrs in presence of JNK inhibitor SP600125 by Western blot analysis. It is filed as cell-based. In a few lines:
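SH-SY5Y cells preincubated 1 h with one inhibitor: SB203580 10 μM, LY294002 5 μM, U0126 10 μM, SP600125 5 μM or rapamycin 100 nM. Then 1 (10 μM) for 6 h, then 600 μM H₂O₂. HO-1 measured by western blot and densitometry. Mean ± S.E.M., three independent experiments.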
A general note: In western blotting, separated proteins are transferred to a membrane and probed.

The subject of data set [5] is SH-SY5Y. Description: Neuroprotection against H2O2-induced cell death in human SH-SY5Y cells preincubated for 6 hrs followed by H2O2 addition and measured after 24 hrs by MTT assay. In kind it is functional, cell-based. In a few lines:
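Primary screen at 100 μM, then dose-response. SH-SY5Y cells pretreated, then exposed to 600 μM H₂O₂ (the level chosen from a 100–1000 μM, 24 h viability titration). EC₅₀ is the concentration giving 50% of maximal effect. N-acetyl-L-cysteine served as positive control. DMSO below 0.1%. Mean ± S.E.M. of three experiments.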
(Tetrazolium assays rely on reduction of a dye to a coloured formazan, in cell work by metabolically active cells.)

For another data set, the system named is Mus musculus. Description: Anti-parkinson's activity in MPTP-induced C57Bl/6 mouse model of Parkinson's disease assessed as decrease in ratio of Bax/Bcl2 expression in striatum at 10 to 20 mg/kg, ig pretreated for 10 days followed by MPTP challenge measured 10 days post MPTP addition by Western blot analysis. In kind it is functional, organism-based.
A short description of data set [6]: Activation of PI3K/Akt/mTOR signaling in human SH-SY5Y cells assessed as increase in AKT phosphorylation after 5 to 360 mins by Western blot analysis. It is filed as cell-based. In a few lines: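 SH-SY5Y cells, unstimulated, exposed to 1 for 5, 15, 30, 60, 120, 240 or 360 min. Phospho-AKT and phospho-mTOR measured by western blot, reported as p-AKT/t-AKT and p-mTOR/t-mTOR ratios after densitometry. Mean ± S.E.M. of three independent experiments.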

pEC50: −log10 of the molar value. Calls of active or inactive are those of the source. The rule behind the calls is not given here.

One may read the pEC50 as the negative decadic logarithm of the EC50, by convention in mol/L. Higher therefore signals a low EC50. For `COC(=O)[C@H](Cc1ccccc1)NC(=O)/C=C/c1ccc(O)c(O)c1` [N-CAFFEOYL-PHENYLALANINE METHYL ESTER], the viability at 10 µM in the data set with SH-SY5Y [1] is 65.9%. Besides, the Activity in the data set on SH-SY5Y [2] is recorded as 98.1%; in the data set with SH-SY5Y [3] it was 3.9%. Moreover, the outcome (in data set [4]; in the data set with Mus musculus; in data set [6]) was Active. The pEC50 in the data set with SH-SY5Y [5] was 5.37.
